ALR H2O2 inh = inhibitors of human sulfhydryl oxidase ALR; 3.8% of 290,000 active; P55789; inhibition, % (test concentration not listed); purified ALR, DTT oxidation, H2O2 HRP-luminol luminescence; AID 485317;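 active = mean replicate inhibition above about 79%, with every replicate also reaching it, limit read from the data; inconclusive = only one of the two criteria met; inactive = mean below limit and not every replicate reaching it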
Target sequence (P55789 whole entry, looked up): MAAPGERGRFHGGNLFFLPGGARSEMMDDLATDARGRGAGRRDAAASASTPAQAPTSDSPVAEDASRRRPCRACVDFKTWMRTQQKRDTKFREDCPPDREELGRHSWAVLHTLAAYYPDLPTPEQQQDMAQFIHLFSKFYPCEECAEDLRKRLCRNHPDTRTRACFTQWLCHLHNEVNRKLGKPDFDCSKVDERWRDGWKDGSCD
Glyco luc inh = blocks N-linked glycosylation in D54 reporter cells; D54 ERlucT glycosylation luciferase reporter, 24 h; percent of 100 nM tunicamycin response; reporter increase, % at 12.5 µM; 0.23% of 360,000 active; AID 588692;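 active = mean luciferase reporter signal, scaled so untreated is 0 and the glycosylation-blocking control 100, at or above a set limit in every replicate; inconclusive = mean reaches the limit but not every replicate does; inactive = mean below the limit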;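 also: luciferase carries N-glycosylation sites so blocking glycosylation raises the light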
T cell modulator = T cell immune modulators affecting CD8 T cell-vesicle binding; 2C CD8+ T cell-vesicle binding, flow cytometry; active compounds read low; response (vesicle binding), % at 7 µM; 0.068% of 330,000 active; AID 2052;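 active = response, share of CD8 T cells binding vesicles, and their 90th percentile fluorescence all below set limits, cut at about 80% in these data, passing the limit was not always enough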;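 also: values below 100% mean blocked vesicle binding to the CD8+ T cells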
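Also added: QL9-peptide-loaded Drosophila micro-vesicles bearing Ld, ICAM-1 and B7-1; Test system: purified 2C TCR transgenic mouse naive CD8+ T cells; Measured by: cytometric PE anti-B7-1 and Alexa647 anti-CD8 signals after 1% paraformaldehyde fixation; Timing: binding step 1.5 h, 37 °C, antibody labelling 20 min, ice.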
Of the large screens only hits and unclear results are named; the others gave an inactive call. The full list was thinned out, with hits kept by preference.

COc1ccc(N2CCN(CCCNC(=O)C3CCCN(S(=O)(=O)c4c(C)n[nH]c4C)C3)CC2)cc1 (configuration not stated)	none
CC(=O)Nc1ccc(SCCN2CC[C@@H](C)CCC2=O)cc1	ALR H2O2 inh 99
COC(=O)COc1cccc(/C=N/NC(=O)CCSc2ccccc2)c1	none
CCn1c(CSc2nccn2C)nc2cc(C(=O)O)ccc21	ALR H2O2 inh 97.8
O=C(Nc1ccc([N+](=O)[O-])cc1)c1ccccc1F	none
CC(C)(C)[C@@H]1CCC(=O)N(CC[C@H](Sc2ccccc2)c2ccccc2)CC1	none
C/C(=N\NC(=O)c1cccc(Br)c1)c1ccccn1	none
COc1ccccc1CC(=O)Nc1ccccc1O	ALR H2O2 inh 89
CCOc1ccc(N(CC(=O)NCc2ccc(F)cc2)C(=O)CCC(=O)Nc2nccs2)cc1	none
O=C1C2C3CCC(C3)C2C(=O)N1CNc1ccccc1 (configuration not stated)	none
COc1cc(NC(=O)CN(c2ccc(C)cc2)S(=O)(=O)c2c(C)n[nH]c2C)cc(OC)c1	none
CCOC(=O)c1cc2sccc2n1CC(=O)O	none
CCCN=C(C)c1c(-c2ccccc2)[nH]n(-c2nc3ccccc3s2)c1=O	none
Cc1ccc(S(=O)(=O)N2[C@@H](c3ccc(Cl)cc3)C(C(=O)O)=CC[C@H]2c2ccc(C(C)C)cc2)cc1	ALR H2O2 inh 94.8
CCOc1ccccc1C(=O)Nc1cc2c(cc1N1CCCC1)n(CC)c(=O)n2CC	ALR H2O2 inh 99
COc1cc2c(cc1OC)CN(C(=O)/C=C/c1cccs1)CC2	none
O=c1nccc(SCc2ccc(Cl)cc2Cl)[nH]1	ALR H2O2 inh 99
COc1cccc(CC(=O)OCC(=O)N(C)CC(=O)Nc2ccc(F)cc2)c1	none
Cn1ccsc1=NC(=O)c1ccc(S(C)(=O)=O)c([N+](=O)[O-])c1	none
Oc1ccccc1CNc1cnc2ccccc2c1	ALR H2O2 inh 86
COc1ccccc1NC(=O)CSC(N)=O	ALR H2O2 inh 99
O=C(O)CCC(=O)c1ccc2c(c1)OCCO2	none
Cc1ccc(C)c(S(=O)(=O)N2CCN(C(=O)[C@@H](NC(=O)c3ccc(F)cc3)C(C)C)CC2)c1	none
COc1ccc(C)cc1NC(=O)C(Sc1nnnn1C)c1ccccc1 (configuration not stated)	none
COc1cc(C(=S)N2CCCC2)ccc1OCc1ccccc1	none
COc1ccccc1N1CCN(C2CCCN(C(=O)C3=NN(C)C(=O)CC3)C2)CC1 (configuration not stated)	none
Cc1ccc(N2CC(=O)N(NC(=O)CN3CCN(c4ccccc4)CC3)CC2=O)cc1	ALR H2O2 inh 85
CCCn1c(NCc2c[nH]c3ccccc23)nc2ccccc21	none (no result: ALR H2O2 inh)
S=c1[nH]nc(C2CCCCC2)n1/N=C/C(Cl)=C\c1ccccc1	none
CCOC(=O)N1CCN(C(=O)CCCn2c(=S)[nH]c3ccccc3c2=O)CC1	none (no result: Glyco luc inh)
Nn1c(SCC(=O)Nc2ccc(N3CCOCC3)cc2)nnc1-c1cccc(F)c1	ALR H2O2 inh 98.7
Cc1ccccc1C(=O)Nc1ccc(N2CCCC2)cc1	ALR H2O2 inh 92
Cc1c(C(=O)NC2CCOC2)oc2c(F)cccc12 (configuration not stated)	none
C/C(=N\Nc1ccccn1)c1ccc(C(C)C)cc1	none
CC(C)OC(=O)c1ccc(NC(=O)CSc2nc3ncccc3[nH]2)cc1	ALR H2O2 inh 98.4
N#CC1=C(N)Oc2n[nH]c(-c3cccs3)c2C1c1ccco1 (configuration not stated)	ALR H2O2 inh 75
N/C(=N\OC(=O)c1ccco1)c1ccc(Cl)cc1	ALR H2O2 inh 99.4
O=C(CCn1ccnc1)Nc1cc(Cl)ccc1O	none
CCOC(=O)c1c(C)c(C(=O)NCCOC)c(C)n1CC	none
Cn1cnc2c(cnn2C)c1=N	none (no result: ALR H2O2 inh, T cell modulator)
Cc1cnc(SCc2ccc(Cl)cc2Cl)[nH]c1=O	none
Cc1nn(Cc2c(F)cccc2Cl)c(=O)c2ccccc12	none
C=CCNc1nc2c(c(=O)[nH]c(=O)n2C)n1CCCc1ccccc1	none
O=C(NCCc1ccccc1)C1CCN(S(=O)(=O)N2CCC3(CC2)OCCO3)CC1	none
NS(=O)(=O)c1ccc(NC(=O)COC(=O)CC2Sc3ccccc3NC2=O)cc1 (configuration not stated)	none
COc1ccc(CCNC(=O)c2cc(=O)c3cc(C)ccc3o2)cc1	none
C/C(=N\Nc1ccccn1)c1ccc(N2CCOCC2)cc1	ALR H2O2 inh 98
COc1ccc(C2=CC(=O)C[C@H](COCc3ccccc3)N(C(=O)OC(C)(C)C)O2)cc1	none (no result: ALR H2O2 inh, T cell modulator)
CCN(CC)S(=O)(=O)c1ccc(OC)c(NC(=S)Nc2ccc(C)c(C)c2)c1	none
Cc1c(C)n2c(SCC(=O)N3CCOCC3)nnc2[nH]c1=O	none
CCN(CC(=O)Nc1c(F)cccc1F)C(=O)CCNC(=O)c1ccccc1OC	none
CN1CCN(c2nc(-c3ccccc3O)nc3ccccc23)CC1	none
CN/N=C/c1ccc(C#N)cc1	ALR H2O2 inh 99
Cn1c(NC(=O)COc2ccccc2)cc(=O)n(C)c1=O	ALR H2O2 inh 99
c1cncc(CNc2ccc3c(c2)OCO3)c1	ALR H2O2 inh 80
O=C(c1ccc(F)cc1Cl)N1CCN(S(=O)(=O)c2cccs2)CC1	none
CC1=[N+](C)N(c2ccccc2)C(=O)C1N=Cc1ccccc1Cl (configuration not stated)	ALR H2O2 inh 77
CCC1Sc2ccccc2N(CC(=O)NC2CCCCC2)C1=O (configuration not stated)	none
COc1ccc(NC(=O)c2cccnc2N2CCCC2)cc1	ALR H2O2 inh 99
Cc1ccc(N2CC(C(=O)N3CCC(C(=O)Nc4nnc(C(C)(C)C)s4)CC3)CC2=O)cc1 (configuration not stated)	none
Cc1oc(-c2cccs2)nc1CS(=O)CC(=O)NC1CCCCCC1 (configuration not stated)	ALR H2O2 inh 98.6
COc1ccc(C(=O)OCC(=O)N2CCc3ccccc32)cc1S(=O)(=O)N1CCOCC1	none (no result: ALR H2O2 inh)
COc1ccc(OCc2nnc(SCC(=O)c3ccccc3)o2)cc1	none
C[C@H](O)[C@@H]1CN2CCc3c([nH]c4ccccc34)[C@@H]2C[C@@H]1N(C)Cc1cc(Cl)cc(Cl)c1	none (no result: ALR H2O2 inh, T cell modulator)
O=C(N/N=C/c1c(O)n(Cc2ccccc2)c(=O)c2ccccc12)c1cccnc1	ALR H2O2 inh 98
Cc1c(NC(=O)CN2CCN(c3ccc(O)cc3)CC2)c(=O)n(-c2ccccc2)n1C	ALR H2O2 inh 99
COc1ccc(-c2nc3ccc(C)cn3c2CC2CCCCC2)cc1OC	none (no result: ALR H2O2 inh, T cell modulator)
COc1ccccc1NC(=O)c1ccc(NC(=O)CSc2ncccn2)cc1	none
Nc1nc(CN2CCN(c3ccccc3F)CC2)nc(N2CCCc3ccccc32)n1	none
N#CC1(C#N)CC(C=O)=C(N)C1(C#N)CC(=O)C12CC3CC(CC(C3)C1)C2 (configuration not stated)	ALR H2O2 inh 96
COc1cc(C2NC(=O)NC(C)=C2C(=O)OC2CCCCC2)cc(Cl)c1O (configuration not stated)	none
COc1ccc(Nc2n[nH]c(C)c2[N+](=O)[O-])cc1	none
O=C(O)CC1S/C(=N/N=C/c2ccc(-c3ccc(Cl)c([N+](=O)[O-])c3)o2)NC1=O (configuration not stated)	ALR H2O2 inh inconclusive

From PubChem
